The test system of the data set is MS2 coat protein. Put plainly: apparent Kd, MS2 coat protein; higher = weaker binding; RNA-MaP array. Put shortly:
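For each design, the apparent Kd is the median of binding-curve fits across its clusters. Designs measured on fewer than 10 clusters were dropped. The RNAs were transcribed from sequenced DNA templates on an Illumina sequencing chip and incubated at room temperature, with or without input ligand, with fluorescently labeled MS2 coat protein at 1.5 nM to 3 μM.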

The mark [1] stands for this setting: designed as: ON switch for flavin mononucleotide, no ligand.
Where [2] appears, read: ligand present: flavin mononucleotide, designed as: ON switch for flavin mononucleotide.
[3] abbreviates: designed as: OFF switch for flavin mononucleotide, no ligand.
[4] abbreviates: ligand present: flavin mononucleotide, designed as: OFF switch for flavin mononucleotide.

For the sequence “GUCAUCUGUUUAGGAUAUGCGGUAGACACCGGGCGAGAAACAUGAGGAUCACCCAUGUUCGGAUUGCAGAAGGAAACGGCAAUA”, the “apparent Kd” value reads like this: under setting [1], 13.6 nM; under setting [2], 17 nM.
As for “AAAUUAAUCAGAGGAUAUAGACAUGAGGAUCACCCAUGUACCAAAAUCGCGAAGAAGGAUCCGUGCUAGAAGGCAGAAUACAUA”, the “apparent Kd” value under setting [3] came to 10.3 nM and the “apparent Kd” value under setting [4] was determined as 8.65 nM.
Consider “CAUGCUUGCGAGGAUAUAAGGUUCUCCCUGUUCUUAGAAGGCGCAACAUGAGGAUCACCCAUGUUCCUACCGAA”, for which the “apparent Kd” value reads like this: under setting [3], 43 nM; under setting [4], 283 nM.
Turning to “UUUGCUACCUAGAAGGCUGACGAGACAUGAGGAUCACCCAUGUUGGAAAUUCUUACGGCAAUGGCAGAGGAUAUAGGACGAAAA”, the “apparent Kd” value under setting [3] was 7.66 nM and the “apparent Kd” value under setting [4] was found to be 11.3 nM.
On to “UUCAUGUUAGGAUAUAGUGUAAGAGCGGGCGGGACUCUAUUCUAGAAGGAACAUGAGGAUCACCCAUGUUAAGG”, for which the “apparent Kd” value runs as follows: under setting [3], 213 nM; under setting [4], 124 nM.
Take “ACCAUCAUUGUUAGGAUAUGUAGAGUACUGAGGCUACAGAAGGAACAUGAGGAUCACCCAUGUGUUUCGGUGUA”: the “apparent Kd” value is 31 nM under setting [3] and 126 nM under setting [4].
Take “UUACAGAAAGGAUAUACAUGAGGAUCACCCAUGUAGUAUGAGUUGGUGAGAGUUCGUGGUAGAAGGUUCCGCAA”: the “apparent Kd” value under setting [3] was found to be 53 nM and the “apparent Kd” value under setting [4] was 55.2 nM.
The like results for “CGUCUACAUGAGGAUCACCCAUGUCAGGAUAUACACCAACAACCUUCGCGAGAUAGGUGUAGAAGGGACGGGUA” were, in that order, 8.76 nM and 13.5 nM.
For the sequence “AUUCAUUGAAACAUGAGGAUCACCCAUGUACACUGGCACUUACAGGAUAUUGAAUAUGGAAGUCGCAAGAAGGGUAACGUGAUC”, the “apparent Kd” value was 112 nM under setting [1] and 57 nM under setting [2].
In the case of “GGGCGACUGCAAGGAUAUCUCGAAGUGAGUGGCAGAGAAGGUGCACGUACAUGAGGAUCACCCAUGUGAACUUAUUGGUCAAGG”, the “apparent Kd” value under setting [3] worked out at 25.2 nM and the “apparent Kd” value under setting [4] was 21.9 nM.
In the case of “CGUGUAGGGUAGGAUAUUCGAACACCACAAGGAGAAGAAGGACCUACAUGAGGAUCACCCAUGUGGUUAAUGGC”, the “apparent Kd” value turned out to be 112 nM under setting [3] and 225 nM under setting [4].
“CAUGGGCUAAGACAUUAUUCGUAUUUUGAUACCAGAAAAUUGGCGUUCCCUUGGCAGCAAUAUACAUGAGGAUCACCCAUGUCCC”: the “apparent Kd” value runs as follows: (designed as: OFF switch for theophylline, no ligand) 80.6 nM; (ligand present: theophylline, designed as: OFF switch for theophylline) 93.8 nM.
As for “CCAUGACAUGAGGAUCACCCAUGUGGGUGCAGACAAGGAUAUAGUAAGAAUAGGAUAGAUCUAGAAGGUGUCAUUA”, the “apparent Kd” value under setting [1] was found to be 528 nM and the “apparent Kd” value under setting [2] stood at 282 nM.
For “GACGAGAGACAGAAGGCUCGACUGUGGCUACGAGAUCUGAAAACAUGAGGAUCACCCAUGUUUCGAGAGGAUAUGUCGAAUUAU”, the “apparent Kd” value was 129 nM under setting [3] and 397 nM under setting [4].
As for “CGAGUCUAGGAGAAGGCAUACAUGAGGAUCACCCAUGUCAAAGGGCACGUAACGAUAAUCCACCAUGAGGAUAUCCUGUUUAGA”, the “apparent Kd” value amounted to 26.3 nM under setting [3] and 21.7 nM under setting [4].
Regarding “GCACAAUUAGGAUAUACAUGGGUAUAGGGUGAGACGAAUGCACAUGAGGAUCACCCAUGUAGAAGGAAUCGUCA”, the “apparent Kd” value is, setting by setting: under setting [3], 303 nM; under setting [4], 332 nM.
For the sequence “AUAUCAGGGUAGAAGGCAGCAUCAACAUGAGGAUCACCCAUGUAUAGGCACGUAGCCGCACGUGCUGAGGAUAUACGUUAUAAU”, the “apparent Kd” value reads like this: under setting [1], 16.4 nM; under setting [2], 6.41 nM.
“UUAGGUUAUAAAGUGACAUGAGGAUCACCCAUGUGCUCACAGAGAAGGUUAUACCUACAGGCUAUAAAGGAUAUCUCCUAAAUU”: the “apparent Kd” value was 12.3 nM under setting [3] and 8.73 nM under setting [4].
Regarding “CUAAAGGAUGAAGGAUAUUUGAGUGACACGCAGAAAGAAGGUCAAGCUUACAUGAGGAUCACCCAUGUGCGUGAGUGCAGGUGC”, the “apparent Kd” value reads like this: under setting [3], 14.4 nM; under setting [4], 13.3 nM.
Regarding “CGUUAAGAACAGAAGGCCGAGAUAAUGUUCAGCGGAGGAUAUGUGGAAGAUAGAACAUGAGGAUCACCCAUGUCAACUAGUACC”, the “apparent Kd” value under setting [1] turned out to be 6.01 nM and the “apparent Kd” value under setting [2] is 5.82 nM.
On to “GCUCAUUGCGAGGAUAUUGGAAGAGUGUAAACUCAAGAAGGCGCAACAUGAGGAUCACCCAUGUGAACCCAAAU”, for which the “apparent Kd” value under setting [3] was determined as 7.91 nM and the “apparent Kd” value under setting [4] stood at 14 nM.
Take “UUUUUUUAACAGAAGGACAGACAUAUGAGGGACAUGAGGAUCACCCAUGUGUGCUCGCGUAGGCUGUAGGAUAUGUAGUGCUGG”: the “apparent Kd” value reads like this: under setting [3], 11.2 nM; under setting [4], 8.19 nM.
Consider “GAAAGAUGAGGAUAUACAUGAGGAUCACCCAUGUGAUUAAAUUGAACACCGAAUUACUGUAGAAGGCAUAAACC”, for which the “apparent Kd” value came out at 19.9 nM under setting [3] and 16.8 nM under setting [4].

In general, apparent Kd refers to a dissociation constant that holds for the conditions of the assay.

(Values after the EternaBench riboswitch data.)
